# ChEMBL document CHEMBL3585281, “Antibacterial Labdane Diterpenoids from Vitex vestita” (2015)
# Columns and labels:
# Type in all cases: functional
# Enterococcus durans = assay: Antibacterial activity against Enterococcus durans CIP 104999 after 18 hrs by agar dilution method; settings: CIP 104999, 18 h
# Outline: (§1)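 Agar-dilution MIC against Gram-positive strains. Compounds in DMSO, geometric dilutions giving final 100−0.75 mg/L in Mueller Hinton agar. Strains grown 18 h at 37 °C in trypticase soy broth, diluted in sterile water, spotted by Steers inoculator (about 1000 UFC/spot). Plates incubated 18 h at 37 °C; DMSO blank; ofloxacin positive control. MIC = lowest concentration with no visible growth.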
# Listeria monocytogenes [1] = assay: Antibacterial activity against Listeria monocytogenes N851 after 18 hrs by agar dilution method; settings: N851, 18 h; outline: as §1
# Staphylococcus aureus [2] = assay: Antibacterial activity against Staphylococcus aureus CIP 483 after 18 hrs by agar dilution method; settings: CIP 483, 18 h; outline: as §1
# Corynebacterium striatum = assay: Antibacterial activity against Corynebacterium striatum N840 after 18 hrs by agar dilution method; settings: N840, 18 h; outline: as §1
# [3] = system: Enterococcus casseliflavus; assay: Antibacterial activity against Enterococcus casseliflavus N487 after 18 hrs by agar dilution method; settings: N487, 18 h; outline: as §1
# HCT-116 [4] = assay: Cytotoxicity against human HCT116 cells assessed as growth inhibition at 10^-6 M after 72 hrs by MTS assay relative to control; settings: HCT-116, 72 h, read-out: GI
# Outline: (§2)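 Cells from ATCC; HCT-116 grown in RPMI 1640 and MRC5 in DMEM, each with 10% FCS and 1% glutamine, 37 °C, 5% CO2. Seeded at 2.5 × 10^3 cells/well, cultured 24 h, then exposed to compounds at 1 and 10 μM final for 72 h. MTS read-out, absorbance 490 nm; percent index from treated/control OD490 × 100, three experiments.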
# Enterococcus gallinarum [5] = assay: Antibacterial activity against Enterococcus gallinarum N489 after 18 hrs by agar dilution method; settings: N489, 18 h; outline: as §1
# Listeria innocua = assay: Antibacterial activity against Listeria innocua E044 after 18 hrs by agar dilution method; settings: E044, 18 h; outline: as §1
# Enterococcus faecium [6] = assay: Antibacterial activity against Enterococcus faecium N490 after 18 hrs by agar dilution method; settings: N490, 18 h; outline: as §1
# [7] = system: Staphylococcus saprophyticus; assay: Antibacterial activity against Staphylococcus saprophyticus E260 after 18 hrs by agar dilution method; settings: E260, 18 h; outline: as §1
# Enterococcus gallinarum [8] = assay: Antibacterial activity against Enterococcus gallinarum CIP 105985 after 18 hrs by agar dilution method; settings: CIP 105985, 18 h; outline: as §1
# MRC5 [9] = assay: Cytotoxicity against human MRC5 cells assessed as growth inhibition at 10^-5 M after 72 hrs by MTS assay relative to control; settings: MRC5, 72 h, read-out: GI; outline: as §2
# Enterococcus avium = assay: Antibacterial activity against Enterococcus avium CIP 104053 after 18 hrs by agar dilution method; settings: CIP 104053, 18 h; outline: as §1
# Bacillus cereus [10] = assay: Antibacterial activity against Bacillus cereus N190 after 18 hrs by agar dilution method; settings: N190, 18 h; outline: as §1
# Listeria monocytogenes [11] = assay: Antibacterial activity against Listeria monocytogenes CIP 103575 after 18 hrs by agar dilution method; settings: CIP 103575, 18 h; outline: as §1
# Enterococcus hirae = assay: Antibacterial activity against Enterococcus hirae CIP 5855 after 18 hrs by agar dilution method; settings: CIP 5855, 18 h; outline: as §1
# [12] = system: Staphylococcus intermedius; assay: Antibacterial activity against Staphylococcus intermedius N987 after 18 hrs by agar dilution method; settings: N987, 18 h; outline: as §1
# Listeria monocytogenes [13] = assay: Antibacterial activity against Listeria monocytogenes N783 after 18 hrs by agar dilution method; settings: N783, 18 h; outline: as §1
# Staphylococcus aureus [14] = assay: Antibacterial activity against Staphylococcus aureus CIP 7625 after 18 hrs by agar dilution method; settings: CIP 7625, 18 h; outline: as §1
# Enterococcus gallinarum [15] = assay: Antibacterial activity against Enterococcus gallinarum N492 after 18 hrs by agar dilution method; settings: N492, 18 h; outline: as §1
# Enterococcus faecalis [16] = assay: Antibacterial activity against Enterococcus faecalis CIP 104676 after 18 hrs by agar dilution method; settings: CIP 104676, 18 h; outline: as §1
# [17] = system: Staphylococcus epidermidis; assay: Antibacterial activity against Staphylococcus epidermidis CIP 53124 after 18 hrs by agar dilution method; settings: CIP 53124, 18 h; outline: as §1
# Enterococcus faecium [18] = assay: Antibacterial activity against Enterococcus faecium N733 after 18 hrs by agar dilution method; settings: N733, 18 h; outline: as §1
# Bacillus cereus [19] = assay: Antibacterial activity against Bacillus cereus N258 after 18 hrs by agar dilution method; settings: N258, 18 h; outline: as §1
# Staphylococcus aureus [20] = assay: Antibacterial activity against Staphylococcus aureus ATCC 25923 after 18 hrs by agar dilution method; settings: ATCC 25923, 18 h; outline: as §1
# [21] = system: Staphylococcus haemolyticus; assay: Antibacterial activity against Staphylococcus haemolyticus CIP 8156 after 18 hrs by agar dilution method; settings: CIP 8156, 18 h; outline: as §1
# Enterococcus faecalis [22] = assay: Antibacterial activity against Enterococcus faecalis N518 after 18 hrs by agar dilution method; settings: N518, 18 h; outline: as §1
# Bacillus cereus [23] = assay: Antibacterial activity against Bacillus cereus N349 after 18 hrs by agar dilution method; settings: N349, 18 h; outline: as §1
# Staphylococcus aureus [24] = assay: Antibacterial activity against Staphylococcus aureus CIP 53154 after 18 hrs by agar dilution method; settings: CIP 53154, 18 h; outline: as §1
# Bacillus spizizenii = assay: Antibacterial activity against Bacillus subtilis ATCC 6633 after 18 hrs by agar dilution method; settings: ATCC 6633, 18 h; outline: as §1
# [25] = system: Staphylococcus saprophyticus; assay: Antibacterial activity against Staphylococcus saprophyticus CIP 76125 after 18 hrs by agar dilution method; settings: CIP 76125, 18 h; outline: as §1
# Enterococcus faecalis [26] = assay: Antibacterial activity against Enterococcus faecalis N520 after 18 hrs by agar dilution method; settings: N520, 18 h; outline: as §1
# Staphylococcus aureus [27] = assay: Antibacterial activity against Staphylococcus aureus CRBIP 2121 after 18 hrs by agar dilution method; settings: CRBIP 2121, 18 h; outline: as §1
# Mammaliicoccus sciuri = assay: Antibacterial activity against Staphylococcus sciuri N993 after 18 hrs by agar dilution method; settings: N993, 18 h; outline: as §1
# Enterococcus faecium [28] = assay: Antibacterial activity against Enterococcus faecium CIP 103014 after 18 hrs by agar dilution method; settings: CIP 103014, 18 h; outline: as §1
# Staphylococcus aureus [29] = assay: Antibacterial activity against Staphylococcus aureus ATCC 9144 oxford after 18 hrs by agar dilution method; outline: as §1
# Streptococcus agalactiae = assay: Antibacterial activity against Streptococcus agalactiae CIP 103227 after 18 hrs by agar dilution method; settings: ATCC 13813, 18 h; outline: as §1
# Staphylococcus aureus [30] = assay: Antibacterial activity against Staphylococcus aureus CIP 53156 after 18 hrs by agar dilution method; settings: CIP 53156, 18 h; outline: as §1
# Enterococcus faecium [31] = assay: Antibacterial activity against Enterococcus faecium CIP 107387 after 18 hrs by agar dilution method; settings: CIP 107387, 18 h; outline: as §1
# [32] = system: Staphylococcus lugdunensis; assay: Antibacterial activity against Staphylococcus lugdunensis ATCC 43809 after 18 hrs by agar dilution method; settings: ATCC 43809, 18 h; outline: as §1
# Listeria monocytogenes [33] = assay: Antibacterial activity against Listeria monocytogenes N836 after 18 hrs by agar dilution method; settings: N836, 18 h; outline: as §1
# Enterococcus faecalis [34] = assay: Antibacterial activity against Enterococcus faecalis N491 after 18 hrs by agar dilution method; settings: N491, 18 h; outline: as §1
# [35] = system: Enterococcus casseliflavus; assay: Antibacterial activity against Enterococcus casseliflavus CIP 103018 after 18 hrs by agar dilution method; settings: CIP 103018, 18 h; outline: as §1
# Enterococcus faecium [36] = assay: Antibacterial activity against Enterococcus faecium N507 after 18 hrs by agar dilution method; settings: N507, 18 h; outline: as §1
# MRC5 [37] = assay: Cytotoxicity against human MRC5 cells assessed as growth inhibition at 10^-6 M after 72 hrs by MTS assay relative to control; settings: MRC5, 72 h, read-out: GI; outline: as §2
# Staphylococcus aureus [38] = assay: Antibacterial activity against Staphylococcus aureus CIP 5710 after 18 hrs by agar dilution method; settings: CIP 5710, 18 h; outline: as §1
# HCT-116 [39] = assay: Cytotoxicity against human HCT116 cells assessed as growth inhibition at 10^-5 M after 72 hrs by MTS assay relative to control; settings: HCT-116, 72 h, read-out: GI; outline: as §2
# Enterococcus faecalis [40] = assay: Antibacterial activity against Enterococcus faecalis CIP 103214 after 18 hrs by agar dilution method; settings: CIP 103214, 18 h; outline: as §1
# Bacillus cereus [41] = assay: Antibacterial activity against Bacillus cereus CIP 6624 after 18 hrs by agar dilution method; settings: CIP 6624, 18 h; outline: as §1
# Enterococcus faecium [42] = assay: Antibacterial activity against Enterococcus faecium N823 after 18 hrs by agar dilution method; settings: N823, 18 h; outline: as §1
smiles,measurement,setting,value
C=C1CC[C@H]2C(C)(C)CCC[C@]2(C)[C@H]1C[C@@H](O)C1=CC(=O)OC1,MIC,Enterococcus durans,50 µM
same,MIC,Listeria monocytogenes [1],> 188 µM
same,MIC,Staphylococcus aureus [2],> 188 µM
same,MIC,Corynebacterium striatum,> 188 µM
same,MIC,[3],> 188 µM
same,inhibition of growth at 1 µM,HCT-116 [4],3%
same,MIC,Enterococcus gallinarum [5],> 188 µM
same,MIC,Listeria innocua,> 188 µM
same,MIC,Enterococcus faecium [6],≤ 188 µM
same,MIC,[7],> 188 µM
same,MIC,Enterococcus gallinarum [8],> 188 µM
same,inhibition of growth at 10 µM,MRC5 [9],86%
same,MIC,Enterococcus avium,> 188 µM
same,MIC,Bacillus cereus [10],≤ 188 µM
same,MIC,Listeria monocytogenes [11],> 188 µM
same,MIC,Enterococcus hirae,> 188 µM
same,MIC,[12],> 188 µM
same,MIC,Listeria monocytogenes [13],> 188 µM
same,MIC,Staphylococcus aureus [14],> 188 µM
same,MIC,Enterococcus gallinarum [15],> 188 µM
same,MIC,Enterococcus faecalis [16],50 µM
same,MIC,[17],> 188 µM
same,MIC,Enterococcus faecium [18],50 µM
same,MIC,Bacillus cereus [19],≤ 188 µM
same,MIC,Staphylococcus aureus [20],> 188 µM
same,MIC,[21],> 188 µM
same,MIC,Enterococcus faecalis [22],50 µM
same,MIC,Bacillus cereus [23],≤ 188 µM
same,MIC,Staphylococcus aureus [24],> 188 µM
same,MIC,Bacillus spizizenii,> 188 µM
same,MIC,[25],> 188 µM
same,MIC,Enterococcus faecalis [26],50 µM
same,MIC,Staphylococcus aureus [27],> 188 µM
same,MIC,Mammaliicoccus sciuri,> 188 µM
same,MIC,Enterococcus faecium [28],> 188 µM
same,MIC,Staphylococcus aureus [29],> 188 µM
same,MIC,Streptococcus agalactiae,50 µM
same,MIC,Staphylococcus aureus [30],> 188 µM
same,MIC,Enterococcus faecium [31],> 188 µM
same,MIC,[32],> 188 µM
same,MIC,Listeria monocytogenes [33],> 188 µM
same,MIC,Enterococcus faecalis [34],50 µM
same,MIC,[35],> 188 µM
same,MIC,Enterococcus faecium [36],50 µM
same,inhibition of growth at 1 µM,MRC5 [37],34%
same,MIC,Staphylococcus aureus [38],> 188 µM
same,inhibition of growth at 10 µM,HCT-116 [39],68%
same,MIC,Enterococcus faecalis [40],50 µM
same,MIC,Bacillus cereus [41],≤ 188 µM
same,MIC,Enterococcus faecium [42],50 µM
